Experimental data: the array DNA melting data of Ke et al. (doi:10.1101/2024.01.08.574731)

Experiments:
[1] = folding enthalpy; higher = less favourable; fluorescence melt of hairpins on a sequencing array, two-state fit; conditions: sodium 0.088 M
Summary of the method: (§1)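 Melting temperature and folding enthalpy were derived from bootstrapped two-state fits. The fitted temperatures were raised by 9.35 °C to agree with UV melts, and four replicates were combined by inverse variance. The underlying data were Cy3 fluorescence images of library hairpins, with annealed Cy3 and quencher oligos, on a sequenced MiSeq flow cell in 50 mM Na-HEPES pH 8.0, 25 mM NaCl, taken in 2.5 °C steps up to 60 °C, normalised to pre-quench Cy3 and to control constructs.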

[2] = melting temperature; fluorescence melt of hairpins on a sequencing array, two-state fit, raised by 9.35 °C to match UV melts; conditions: sodium 0.088 M
Summary of the method: as §1

| Sequence | folding enthalpy [1] [kcal/mol] | Tm [2] [°C] |
| --- | --- | --- |
| GCGCGCGGAAACGCACGC (((.(((....))).))) | -32.6 | 67.8 |
| GATGGCGAAAGCCCATC ((((((....))).))) | -16.6 | 52.4 |
| GATCGCACTCGCGATC ((((((....)))))) | -34.7 | 68.4 |
| GAGTCGGGAAACCGGTTC ((..(((....)))..)) | -15.6 | 32.8 |
| GTCCTCGAAAGAGGGAC ((((((....))).))) | -15.7 | 53.9 |
| GATCACACGGGTGATC ((((((....)))))) | -35.5 | 57.1 |
| GTGTACGGAAACATACAC (((((.(....).))))) | -26 | 36.1 |
| GGGCACGAAAGTGAGCCC ((((((....)))..))) | -32.9 | 56.7 |
| GATCAACTTTTGATC ((((((...)))))) | -30.7 | 43.2 |
| GCGTAGCGAAAGCCGCGC (((..((....))..))) | -16.2 | 61.6 |
| GATCCCTCTAGGGATC ((((((....)))))) | -33.9 | 66.6 |
| GCCCTCGAAAGAGACGGC ((((((....)))..))) | -25.3 | 44.8 |
| GGGTCCGGAAACGGGTCC ((..(((....)))..)) | -27.6 | 50.1 |
| GGGGACACGAAAGTGCCC (((..(((....)))))) | -20.5 | 55.5 |
| GAAGGGGGAAACCCCCTC ((.((((....)))).)) | -12.7 | 42.4 |
| GCCGAGCGAAAGCTGCGC ((..(((....)))..)) | -17.8 | 56.4 |
| GGGTACGAAAGTATGCCC ((((((....)))..))) | -16 | 37.3 |
| GACAGTGGAAACACTGCC (.(((((....))))).) | -14.5 | 46 |
| AACCGGAAACGGTT (((((....))))) | -19.8 | 50 |

| Sequence | folding enthalpy [1] [kcal/mol] | Tm [2] [°C] |
| --- | --- | --- |
| GCCTGGCGAAAGCTGGGC (((..((....))..))) | -28.2 | 64.4 |
| GCTTCCGGAAACGGAAAC (.(((((....))))).) | -14.7 | 40.5 |
| GTTAGCCGAAAGGCGAAC (((.(((....))).))) | -20.5 | 57.6 |
| GGTAGCGAAAGCTGAACC ((((((....)))..))) | -17.6 | 38.2 |
| GCATTGCGAAAGCAGCGC ((..(((....)))..)) | -16.1 | 54.9 |
| GGTAGTGAAAACTACC ((((((....)))))) | -33.4 | 58.5 |
| GACACGCGAAAGCGCGTC (((.(((....))).))) | -25.2 | 63.9 |
| GTCTCCCGAAAGGGGGAC (((.(((....))).))) | -32.4 | 65.9 |
| GTTGTCTCGAAAGAGAAC (((..(((....)))))) | -22.2 | 46.1 |
| GCTAAGAAATTAGC (((((....))))) | -16.8 | 39.5 |
| GGTAGCGGAAACACTACC (((((.(....).))))) | -30.9 | 44.8 |
| GGAGTCGAAAGACTATCC ((((((....)))..))) | -13.8 | 32.9 |
| GATCTCCCGTGAGATC ((((((....)))))) | -35.4 | 52.5 |
| GGTACCGAAAGGTCCACC ((((((....)))..))) | -13.3 | 41.3 |
| GCTGGCGGAAACACCAGC (((((.(....).))))) | -40.8 | 53.5 |
| GGCCCAGGAAACCGGACC ((.((.(....).)).)) | -27.4 | 33.5 |
| GATCGCGAAAGCGGAATC ((((((....)))..))) | -10.9 | 34.8 |
| GGGAATGGAAACATTCTC (.(((((....))))).) | -24.2 | 44.9 |
| GCCTTGGAAACAAGGC ((((((....)))))) | -34.6 | 67.8 |
